Bioassay records (PubChem BioAssay)
Granule exo inh – blocks lytic granule exocytosis; inhibition, % at 10 µM; TALL-104 LAMP-1 surface exposure, flow cytometry; cells stimulated with thapsigargin and PMA; actives 0.66% (n = 360,000);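 active = inhibition above about 55%, limit read from the data; inconclusive = no clear call, values can overlap the other calls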
Myeloid diff 2 – promotes myeloid progenitor differentiation; ER-HoxA9 myeloid progenitors, lysozyme-GFP differentiation, flow cytometry; actives 1% (n = 360,000); calls only at 10 µM;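 active = normalized GFP-positive differentiation at or above the plate's own cutoff, the solvent-only control mean plus 3 SD; inconclusive = no clear call, values can overlap the other calls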;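 also: cells exposed to compound for four days before flow analysis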
HNF4A DNA FP – change in binding of human HNF4 alpha to DNA. P41235. HNF4a-FITC DNA binding, fluorescence polarization, 1 h. activity change, % at 10 µM. actives 0.3% (n = 360,000). AID 1224865; in the data active = activity change above about 30%, passing the limit was not always enough
Target sequence (P41235 whole entry, looked up): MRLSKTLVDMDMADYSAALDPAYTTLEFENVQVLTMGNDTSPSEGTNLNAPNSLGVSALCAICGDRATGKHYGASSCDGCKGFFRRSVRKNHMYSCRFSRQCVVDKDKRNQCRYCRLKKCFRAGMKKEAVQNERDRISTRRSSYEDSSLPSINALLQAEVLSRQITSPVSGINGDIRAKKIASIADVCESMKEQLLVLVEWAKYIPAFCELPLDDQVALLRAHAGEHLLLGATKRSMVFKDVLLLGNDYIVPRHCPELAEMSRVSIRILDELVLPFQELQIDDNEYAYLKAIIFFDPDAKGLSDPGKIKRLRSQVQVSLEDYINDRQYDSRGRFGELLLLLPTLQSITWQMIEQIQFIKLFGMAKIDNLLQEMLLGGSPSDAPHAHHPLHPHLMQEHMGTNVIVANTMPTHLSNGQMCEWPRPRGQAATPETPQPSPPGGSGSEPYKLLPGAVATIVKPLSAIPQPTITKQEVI
CSN deneddyl inh – inhibitors of human CSN-mediated cullin deneddylation; actives 0.38% (n = 360,000); AID 651999; Purified CSN, SCF-Nedd8-OG deneddylation, fluorescence polarization; inhibition, % at 12.5 µM;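 active = pattern-corrected inhibition above about 35%, with an unprinted fluorescence ratio check between 0.5 and 1.5, limit read from the data, passing the limit was not always enough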
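Schedule: reaction 90 min, room temperature / Assay system: HEK293T-derived human Csn5 enzyme / Input: Csn5 at 0.24 nM final / Measure: inhibition of Csn5 cleavage, % / Control set: substrate-only high control, full reaction low control / Technique: fluorescence polarization of the substrate / Buffer or medium: Tris/NaCl/DTT buffer, pH 7.5 / Reagent: SCFSkp2-Nedd8OG substrate at 10 nM final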
Hits are given with their value. Rows were chosen to be rich in hits. Some 2.2% of all compounds tested hit in one or more screens of this group.

CC(=O)Nc1ccc(N=Cc2c(O)ccc3ccccc23)cc1 was read as Granule exo inh inactive, Myeloid diff 2 inactive, HNF4A DNA FP 77.1 and CSN deneddyl inh inactive.
For CCOC(=O)C1(N(CC)CC)Sc2cc(C)ccc2NC1=O (centres undefined) the results were Granule exo inh inactive, Myeloid diff 2 inactive, HNF4A DNA FP inactive and CSN deneddyl inh inactive.
Screening Oc1ccc(C[C@H]2CNCCN2CCc2cccc(F)c2)cc1 returned Granule exo inh inactive, Myeloid diff 2 inactive, HNF4A DNA FP inactive and CSN deneddyl inh inactive.
For O=C(c1ccc(CSc2nc3ccncc3[nH]2)cc1)N1CCN(c2cccc(Cl)c2)CC1 the results were Granule exo inh inactive, Myeloid diff 2 active, HNF4A DNA FP inactive and CSN deneddyl inh inactive.
Screening N/C(=N/OC(=O)c1ccc(Cl)cc1)c1ncc([N+](=O)[O-])s1 returned Granule exo inh inactive, Myeloid diff 2 active, HNF4A DNA FP inactive and CSN deneddyl inh inactive.
Screening CC1(C)Cc2c(sc(NC(=O)c3ccc(C(=O)c4ccccc4)cc3)c2C(N)=O)C(C)(C)N1 returned Granule exo inh inactive, Myeloid diff 2 active, HNF4A DNA FP inactive and CSN deneddyl inh inactive.
CCCCOc1ccc(/C(O)=C2/C(=O)C(=O)N(CCCOC)C2c2ccncc2)cc1 (centres undefined) was read as Granule exo inh inactive, Myeloid diff 2 inactive, HNF4A DNA FP inactive and CSN deneddyl inh inactive.
`Nc1ccn([C@@H]2O[C@H](CNCc3ccc(C#CCCO)cc3)[C@@H](O)[C@H]2O)c(=O)n1` gave Granule exo inh inactive, Myeloid diff 2 inactive, HNF4A DNA FP inactive and CSN deneddyl inh 45.0.
Screening O=C(NCCCN1CCOCC1)c1ccc2nc(Cc3cccc(Cl)c3)oc2c1 returned Granule exo inh inactive, Myeloid diff 2 inactive, HNF4A DNA FP inactive and CSN deneddyl inh inactive.
COC(=O)c1sc(NC(=O)/C=C/c2ccc(C)cc2)nc1C was read as Granule exo inh inactive, Myeloid diff 2 inactive, HNF4A DNA FP inactive and CSN deneddyl inh inactive.
Screening COc1cccc(C2CC(c3cccs3)=NN2C(=O)CSC2=NN3CCCC(=O)N=C3S2)c1OC (centres undefined) returned Granule exo inh inactive, Myeloid diff 2 active, HNF4A DNA FP inactive and CSN deneddyl inh inactive.
CCOc1ccccc1CNC(=O)Cn1ccc2cc(S(=O)(=O)N3CCC(C)CC3)ccc21 was read as Granule exo inh inactive, Myeloid diff 2 inactive, HNF4A DNA FP inactive and CSN deneddyl inh inactive.
For C#CCOCCOCCOCCNc1nc(N2CCN(C(=O)CCCCCCCCCCNC(=O)[C@@H](CCSC)n3cc(CCO)nn3)CC2)nc(N2CCN(C(=O)CCCCCCCCCCNC(=O)[C@H](CCCN=C(N)N)n3cc(C[C@@H](C)CC)nn3)CC2)n1 the results were Granule exo inh inactive, Myeloid diff 2 inactive, HNF4A DNA FP inactive and CSN deneddyl inh 131.
For O=C(N/N=C/c1cc(Br)c(O)c(Br)c1O)c1cccnc1 the results were Granule exo inh 65, Myeloid diff 2 inactive, HNF4A DNA FP inactive and CSN deneddyl inh inactive.
Screening COc1ccc(CNc2oc(-c3cccc4ccccc34)nc2P(=O)(OC)OC)cc1 returned Granule exo inh inactive, Myeloid diff 2 inactive, HNF4A DNA FP inactive and CSN deneddyl inh inactive.
`Cc1cc(C)c(S(=O)(=O)N2CCN(C(=O)N3CCCCC3)CC2)c(C)c1` gave Granule exo inh inactive, Myeloid diff 2 active, HNF4A DNA FP inactive and CSN deneddyl inh inactive.
COc1ccc([C@@H]2[C@@H]3C(=O)N(C(C)(C)C)C(=O)[C@@H]3[C@]3(C)C(=O)N(c4ccccc4)C(=O)N23)cc1 was read as Granule exo inh inactive, Myeloid diff 2 active, HNF4A DNA FP inactive and CSN deneddyl inh inactive.
`CCN1C(=O)c2cccc3c(NC(=O)c4ccc5c(c4)OCCO5)ccc1c23` gave Granule exo inh inactive, Myeloid diff 2 inactive, HNF4A DNA FP 60 and CSN deneddyl inh inactive.
For CCOC(=O)C1CCN(c2nc3ccccc3nc2C(C#N)C(=O)OC(C)C)CC1 (centres undefined) the results were Granule exo inh inactive, Myeloid diff 2 inactive, HNF4A DNA FP inactive and CSN deneddyl inh 45.1.
For CSc1ccc(CN2CCC(C)(Oc3ccc4ccccc4c3)C2)cc1 (centres undefined) the results were Granule exo inh inactive, Myeloid diff 2 active, HNF4A DNA FP inactive and CSN deneddyl inh inactive.
`COCCN(C(=O)CSc1nc2ccc(C)cc2[nH]1)c1c(N)n(Cc2ccccc2)c(=O)[nH]c1=O` gave Granule exo inh inactive, Myeloid diff 2 active, HNF4A DNA FP inactive and CSN deneddyl inh inactive.
`Cn1c(=O)oc2cc(S(=O)(=O)N3CCN(c4ccccc4)CC3)ccc21` gave Granule exo inh inactive, Myeloid diff 2 active, HNF4A DNA FP inactive and CSN deneddyl inh inactive.
For COc1ccc(OC)c(Nc2nc(-c3cccs3)cs2)c1 the results were Granule exo inh inactive, Myeloid diff 2 inactive, HNF4A DNA FP inactive and CSN deneddyl inh inactive.
For O=C(Nc1nnc(-c2ccco2)o1)c1ccc([N+](=O)[O-])s1 the results were Granule exo inh inactive, Myeloid diff 2 active, HNF4A DNA FP inactive and CSN deneddyl inh inactive.
`O=C1c2ccccc2-c2onc3ccc(N4CCCC4)c1c23` gave Granule exo inh inactive, Myeloid diff 2 active, HNF4A DNA FP inactive and CSN deneddyl inh inactive.
For COc1cc(CNc2ccc(O)cc2)cc(Br)c1OCc1ccccc1 the results were Granule exo inh inactive, Myeloid diff 2 inactive, HNF4A DNA FP inactive and CSN deneddyl inh inactive.
COc1ccc(C(=O)NC2CCN(CC(=O)N3CCCCC3)CC2)cc1 was read as Granule exo inh inactive, Myeloid diff 2 inactive, HNF4A DNA FP inactive and CSN deneddyl inh inactive.
O=C(CC1CCCC1)N1CCN(S(=O)(=O)c2ccccc2)CC1 was read as Granule exo inh inactive, Myeloid diff 2 active, HNF4A DNA FP inactive and CSN deneddyl inh inactive.
For Cn1cnnc1SCC(=O)Nc1ccc(OCc2ccccc2)cc1 the results were Granule exo inh inactive, Myeloid diff 2 inactive, HNF4A DNA FP inactive and CSN deneddyl inh 49.8.
Nc1cccc(N2C(=O)c3cccc4c(N)ccc(c34)C2=O)c1 was read as Granule exo inh inactive, Myeloid diff 2 active, HNF4A DNA FP inactive and CSN deneddyl inh inactive.
For C(=C\c1ccccc1)/CN1CCN(C(c2nnnn2-c2ccc3c(c2)OCCO3)C2CC2)CC1 (centres undefined) the results were Granule exo inh inactive, Myeloid diff 2 inactive, HNF4A DNA FP inactive and CSN deneddyl inh inactive.
For Cc1cc(C)c(NC(=O)Cn2nnc(C(=O)NCCc3ccccc3)c2N)c(C)c1 the results were Granule exo inh inactive, Myeloid diff 2 inactive, HNF4A DNA FP inactive and CSN deneddyl inh inactive.
Screening CN(C)CCCNCCCNC(=O)c1ccncc1 returned Granule exo inh inactive, Myeloid diff 2 active, HNF4A DNA FP inactive and CSN deneddyl inh inactive.
`O=C(Nc1ccc(N2CCN(C(=O)c3cccs3)CC2)cc1)c1ccccc1Cl` gave Granule exo inh inactive, Myeloid diff 2 inactive, HNF4A DNA FP inactive and CSN deneddyl inh inactive.
For Cc1cc(C(=O)CN2C(=O)NC3(CCCc4ccccc43)C2=O)c(C)n1Cc1ccccc1 (centres undefined) the results were Granule exo inh inactive, Myeloid diff 2 inactive, HNF4A DNA FP inactive and CSN deneddyl inh inactive.
`CCOC(=O)[C@H]1[C@H]2COc3ccc(Br)cc3[C@@H]2N2C(=O)c3cc(F)c(F)cc3NC(=O)[C@@]12C` gave Granule exo inh inactive, Myeloid diff 2 inactive, HNF4A DNA FP inactive and CSN deneddyl inh inactive.
`O=C(CS)Nc1ccc2ccccc2c1` gave Granule exo inh 66.7, Myeloid diff 2 inactive, HNF4A DNA FP inactive and CSN deneddyl inh inactive.
Screening N#Cc1ccccc1S(=O)(=O)N1CCN(C(=O)C2COc3ccccc3O2)CC1 (centres undefined) returned Granule exo inh inactive, Myeloid diff 2 inactive, HNF4A DNA FP inactive and CSN deneddyl inh inactive.
Screening S=C(NCc1ccccc1)C(=S)NCc1ccccc1 returned Granule exo inh 97, Myeloid diff 2 inactive, HNF4A DNA FP inactive and CSN deneddyl inh inactive.
